The source made the active and inactive calls. The rule behind the calls is not given here.
How the values were obtained:
Toxoplasma gondii [1] = test: Antiparasitic activity against Toxoplasma gondii 2F tachyzoites infected in HFF assessed as parasite growth inhibition-related decrease in beta-galactosidase activity treated prior to infection measured after 5 days by spectrophotometry; type: functional, organism-based; settings: 120 h
[2] = Cytotoxicity against human HFF by spectrophotometry; type: cell-based; settings: HFF cells, read-out: TD50 (the source's name)
[3] = Therapeutic index, ratio of TD50 for human HFF to IC50 for Toxoplasma gondii 2F tachyzoites; settings: HFF cells and Toxoplasma gondii 2F tachyzoites, read-out: TI
Toxoplasma gondii [4] = test: Antiparasitic activity against Toxoplasma gondii 2F tachyzoites infected in HFF assessed as inhibition of tachyzoite host cell invasion at 25 uM treated 20 mins prior to infection measured after 1 hr using DAPI staining by immunofluorescence microscopy relative to control; type: functional; parameters: scale not given: the % may be the effect or the level left
Summary of the method: (§1)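 Tachyzoites (strain 2F) preincubated with compound or DMSO (final 25 μM) at room temperature 20 min, then added to HFF monolayers; 1 h at 37 °C, 5% CO2, rinsed and fixed. Red/green sequential staining: attached/extracellular parasites labelled Rb anti-p30 with Alexa Fluor 594 (red), penetrated/intracellular green, host nuclei blue. Penetrated and attached counts compared with DMSO control.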

Toxoplasma gondii [5] = test: Antiparasitic activity against Toxoplasma gondii 2F tachyzoites infected in HFF assessed as decrease in parasite penetration and attachment to host cell at 25 uM treated 20 mins prior to infection measured after 1 hr using DAPI staining by immunofluorescence microscopy relative to control; type: functional; parameters: scale not given: the % may be the effect or the level left; summary of the method: as §1
Toxoplasma gondii [6] = test: Antiparasitic activity against Toxoplasma gondii 2F tachyzoites infected in HFF assessed as inhibition of intracellular parasite replication at 25 uM treated 2 hrs postinfection measured after 26 hrs using DAPI staining by fluorescence microscopy relative to control; type: functional, organism-based
Summary of the method: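 HFF monolayers inoculated with tachyzoites, 2 h incubation, then compound (final 25 μM) or DMSO control added to medium. Replication ran 26 h; monolayers fixed, permeabilized, immunolabelled with Rb anti-p30 (SAG1) and goat anti-rabbit Alexa Fluor 594 (red), imaged by fluorescence.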

SMILES	IC50 (Toxoplasma gondii [1]) [µM]	IC90 (Toxoplasma gondii [1]) [µM]	CC50 [2] [µM]	selectivity ratio [3]	Activity (Toxoplasma gondii [4]) [%]	Activity (Toxoplasma gondii [5]) [%]	Activity (Toxoplasma gondii [6])
CCOC(=O)c1csc(NN=C2CCC(C)CC2)n1 (centres undefined)	60	151	≥ 320	9	–	–	–
CCOC(=O)c1csc(N/N=C(\C)c2cccs2)n1	37	136	≥ 320	15	–	–	–
CCOC(=O)c1csc(NN=C2CCCCC2)n1	160	638	≥ 320	4	45	–	–
CCOC(=O)c1csc(N/N=C/c2cccc3ccccc23)n1	52	182	≥ 320	11	35	47	–
CCOC(=O)c1csc(N/N=C2/CCC(C)C2)n1 (centres undefined)	59	190	≥ 320	10	48	–	–
CCOC(=O)c1csc(N/N=C2/CCCC2C)n1 (centres undefined)	130	248	≥ 320	4	–	–	–
CCOC(=O)c1csc(N/N=C(\C)c2ccco2)n1	49	161	241	5	–	–	–
CCOC(=O)c1csc(N/N=C(\C)c2cc3ccccc3oc2=O)n1	21	55	≥ 320	27	–	–	–
CCOC(=O)c1csc(NN=C2CCCC2)n1	92	239	≥ 320	6	–	–	–
CCOC(=O)c1csc(N/N=C2/CCCCC2C)n1 (centres undefined)	185	508	≥ 320	3	–	–	–
CC1CCC/C1=N/Nc1nc(C(=O)O)cs1 (centres undefined)	≥ 320	–	≥ 320	–	–	–	–
CCOC(=O)c1csc(NN=C2CCCCCC2)n1	77	226	≥ 320	7	–	–	–
O=C(O)c1csc(NN=C2CCCC2)n1	≥ 320	–	≥ 320	–	–	47	–
CCOC(=O)c1csc(N/N=C/c2cccnc2)n1	162	398	≥ 320	4	–	–	–
CC1CCC/C(=N/Nc2nc(C(=O)O)cs2)C1 (centres undefined)	≥ 320	–	≥ 320	–	–	–	–
CCOC(=O)c1csc(N/N=C(\C)c2ccc3ccccc3c2)n1	43	88	127	3	45	–	–

SMILES	IC50 (Toxoplasma gondii [1]) [µM]	IC90 (Toxoplasma gondii [1]) [µM]	CC50 [2] [µM]	selectivity ratio [3]	Activity (Toxoplasma gondii [4]) [%]	Activity (Toxoplasma gondii [5]) [%]	Activity (Toxoplasma gondii [6])
CCOC(=O)c1csc(N/N=C(\C)c2ccccn2)n1	3	7	6	2	147	–	Active
O=C(O)c1csc(NN=C2CCCCCC2)n1	179	3870	≥ 320	3	–	–	–
CCOC(=O)c1csc(N/N=C(\C)c2cccnc2)n1	34	86	≥ 320	17	–	–	–
CC1CCCC/C1=N/Nc1nc(C(=O)O)cs1 (centres undefined)	128	310	≥ 320	4	–	–	–
CCOC(=O)c1csc(N/N=C/c2ccc3c(c2)OCO3)n1	479	2590	≥ 320	1	–	–	–
CCOC(=O)c1csc(N/N=C/c2c[nH]c3ccccc23)n1	280	2240	≥ 320	2	–	–	–
CC1CC/C(=N/Nc2nc(C(=O)O)cs2)C1 (centres undefined)	38	70	82	2	47	–	–
CCOC(=O)c1csc(N/N=C/c2ccco2)n1	≥ 320	–	≥ 320	–	–	–	–
CC1CCC(=NNc2nc(C(=O)O)cs2)CC1 (centres undefined)	≥ 320	–	≥ 320	–	–	–	–
O=C(O)c1csc(NN=C2CCCCC2)n1	≥ 320	–	≥ 320	–	45	–	–
CCOC(=O)c1csc(N/N=C(\C)c2ccncc2)n1	64	188	≥ 320	9	–	–	–
CCOC(=O)c1csc(N/N=C/c2ccncc2)n1	≥ 320	–	≥ 320	–	49	–	–
CCOC(=O)c1csc(N/N=C/c2cccs2)n1	≥ 320	–	≥ 320	–	–	–	–
COc1cc(Cc2cnc(N)nc2N)cc(OC)c1OC [TRIMETHOPRIM]	14	–	≥ 320	41	–	–	–
CCOC(=O)c1csc(N/N=C2/CCCC(C)C2)n1 (centres undefined)	15	46	84	6	48	–	–

From ChEMBL document CHEMBL1158489, “Synthesis and evaluation of 4-acyl-2-thiazolylhydrazone derivatives for anti-Toxoplasma efficacy in vitro” (J Med Chem, 2009)
